Screening results as filed in PubChem BioAssay.
An excerpt weighted towards active compounds, which were near 3.7% of everything screened.
KCNK3 block: human KCNK3 channel inhibition, primary screen. O14649. CHO-KCNK3 thallium flux, FluxOR fluorescence; stronger effect = lower value. B-score at 10 µM. hit rate 0.84% among 340,000;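 active = B-score under library mean minus 4 SD, starting fluorescence ratio at most library mean plus 5 SD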;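 note: more negative B-score means stronger inhibition of thallium flux through KCNK3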
KCNK9 inh: human KCNK9 channel inhibition. Q9NPC2. HEK293 KCNK9, FluxOR thallium flux fluorescence; stronger effect = lower value. B-score at 10 µM. hit rate 1.2% among 310,000. AID 488922;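 active = ratio B-score over 3 SD below the library mean, with starting fluorescence within 5 SD of its mean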;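 note: negative B-score means less thallium flux so channel inhibition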
KCNQ1 block: inhibitors of human KCNQ1 potassium channel; P51787; CHO-K1 KCNQ1, FluxOR thallium flux fluorescence; stronger effect = higher value; B-score at 10 µM; hit rate 1.3% among 310,000; AID 2642;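 active = compounds whose thallium flux B-score, printed positive for inhibition, exceeds three library SD while starting fluorescence stays within three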;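 note: channel opened by potassium depolarization with thallium stimulus after 20 min compound exposure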
Target sequence (P51787 whole entry, looked up): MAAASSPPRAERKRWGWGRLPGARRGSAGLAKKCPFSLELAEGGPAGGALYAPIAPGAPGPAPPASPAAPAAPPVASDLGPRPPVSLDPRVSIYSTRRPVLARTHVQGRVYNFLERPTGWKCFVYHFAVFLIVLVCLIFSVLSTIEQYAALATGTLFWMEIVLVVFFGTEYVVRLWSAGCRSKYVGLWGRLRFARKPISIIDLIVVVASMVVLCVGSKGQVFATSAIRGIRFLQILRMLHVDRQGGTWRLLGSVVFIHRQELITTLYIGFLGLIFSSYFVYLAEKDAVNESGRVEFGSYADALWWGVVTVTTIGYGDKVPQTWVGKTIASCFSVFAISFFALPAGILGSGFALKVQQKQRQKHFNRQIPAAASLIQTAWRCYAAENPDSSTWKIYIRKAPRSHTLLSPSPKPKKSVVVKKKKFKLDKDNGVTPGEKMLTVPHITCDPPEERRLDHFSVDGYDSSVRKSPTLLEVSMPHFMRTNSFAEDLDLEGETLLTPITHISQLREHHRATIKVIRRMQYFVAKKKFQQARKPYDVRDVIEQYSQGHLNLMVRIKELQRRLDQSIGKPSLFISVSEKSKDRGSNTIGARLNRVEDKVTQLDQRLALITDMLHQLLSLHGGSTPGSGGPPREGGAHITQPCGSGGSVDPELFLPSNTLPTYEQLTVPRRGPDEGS
KCNQ1 act: potentiates or activates the human KCNQ1 potassium channel; AID 2648; P51787; CHO-K1 KCNQ1, thallium flux FluxOR fluorescence; stronger effect = higher value; B-score at 10 µM; hit rate 0.35% among 310,000;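 active = fluorescence ratio B-score, a plate-corrected score, at least three library SD, with initial intensity B-score within 5 SD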
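Assay system: CHO-K1 cells stably expressing KCNQ1; Medium: assay buffer with matched DMSO; Also added: K+/Tl+ depolarizing stimulus; Dosing: single dose; Timing: dye 90 min, compound 20 min, room temperature; Measured by: kinetic FluxOR thallium fluorescence, 10-s 1-Hz baseline, 110-s post-stimulus read; Read-out: peak-minus-minimum fluorescence over initial fluorescence, negative-control normalized, B-scored.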
Kir21 block: blocks the mouse Kir2.1 inward-rectifier potassium channel; P35561; HEK293-Kir2.1, FluxOR thallium flux fluorescence; stronger effect = lower value; B-score at 10 µM; hit rate 0.85% among 310,000;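 active = fluorescence ratio B-score at or below minus 3 SD of library scores, with starting-brightness B-score within 2 SD, cut at about -4.2 in these data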;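 note: channel flux triggered by added potassium and thallium sulfate stimulus; B-score of peak minus minimum fluorescence over baseline after thallium stimulus; more negative B-score means stronger Kir2.1 block with less thallium influx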
hERG protect: shields human hERG channel from block by proarrhythmic agents; CHO-hERG, FluxOR thallium flux, dofetilide IC70 present; hit rate 0.51% among 310,000; activation (rescue from dofetilide block), less the hit threshold, % at 10 µM; AID 1511; Q12809;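 active = activation above the mean of controls blocked by dofetilide plus 5 SD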;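 note: thallium influx through hERG after potassium depolarization seen as dye fluorescence rise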
The depositor's hits bear a star; i = inactive; nt = no result shown.

SMILES | KCNK3 block | KCNK9 inh | KCNQ1 block | KCNQ1 act | Kir21 block | hERG protect
Fc1ccc([C@@H]2CCNC[C@H]2COc2ccc3c(c2)OCO3)cc1 | i | i | i | i | -6.5* | -6
CNC(=O)NC(=O)C(NC1CCCc2ccccc21)c1ccccc1 (configuration not stated) | i | i | i | i | -1.4 | -8
O=C(Nc1ccc2[nH]c(=S)sc2c1)Nc1ccccc1F | i | i | i | 15* | 1.3 | 11*
CC(CCc1ccc(O)cc1)NC(c1ccccc1)c1ccc(Cl)cc1 (configuration not stated) | i | i | 12* | i | -1.5 | -24
CCc1ccc(Nc2cc(C)nc3ncnn23)cc1 | i | i | i | i | 2.7 | -8
COc1ccc(OC)c(N2CC(O)=C(c3nc4ccccc4s3)C2=N)c1 | i | -6.6* | i | i | -0.23 | -12
O=C(CN(CC1CCCO1)C(=O)CNS(=O)(=O)c1ccc(F)cc1)NCc1ccccc1 (configuration not stated) | i | i | i | i | -0.33 | -1
CCC(C)NC(=S)N1CCN(C(c2ccccc2)c2ccccc2)CC1 (configuration not stated) | i | -7.7* | i | i | 0.47 | -7
COC(=O)Cn1c(=O)c2c(nc3n2CCCN3CCc2ccc(OC)c(OC)c2)n(C)c1=O | i | i | i | i | -2.9 | -9
COc1cc(C)c(C)cc1S(=O)(=O)N1CCN(Cc2ccccc2)CC1 | i | i | i | i | -0.18 | -7
CN(C)C(CNC(=O)c1cccc(S(=O)(=O)Nc2ccc(SC(F)F)cc2)c1)c1ccccc1 (configuration not stated) | i | nt | nt | nt | nt | nt
CCN(C1CCCCC1)S(=O)(=O)c1ccc(OC)c(C)c1 | i | i | i | i | -5.4* | -7
CN(Cc1nc2ccccc2n1C)C(=O)c1ccco1 | i | i | i | i | -0.37 | -7
COc1ccc(CN2C(=O)[C@@H]3Cc4c([nH]c5ccccc45)C(C)(C)N3C2=O)cc1 | i | i | i | i | -0.39 | -4
CCCc1ccc(C2C3=C(CC(C)(C)CC3=O)NC3=C2C(=O)c2ccccc23)cc1 (configuration not stated) | i | i | 9* | i | -2.1 | -9
Cn1c(SCc2nc(-c3ccc(Cl)cc3)no2)nnc1-c1ccccc1 | i | i | i | i | 0.15 | -10
O=C(NC(=S)NC1CCCCC1)c1ccc(F)cc1 | i | i | i | i | -0.82 | 0
CCOC(=O)[C@@H]1[C@H]2COc3ccccc3[C@H]2N2C(=O)N(c3ccc(C)cc3)C(=O)[C@]12C | i | -6.7* | i | i | -0.38 | -7
Oc1c(Cl)cc(Cl)cc1C=Nc1ccc2c(c1)OCCO2 | i | i | i | 8* | 3.2 | 1
CCCn1c(N)c(N2CCCCC2)c(=O)n(CC(=O)Nc2ccccc2C(F)(F)F)c1=O | i | nt | nt | nt | nt | nt
C=CCOc1c(Br)cc(/C=N/NC(N)=O)cc1OC | i | i | i | i | 0.88 | -6
O=C(CCN1CCCCC1)c1ccc2c(c1)OCCO2 | i | i | i | i | 0.34 | 1
O=C(NCc1nc2ncc(Br)cc2[nH]1)c1ccccc1 | i | i | i | i | 0.24 | 6.2*
Cc1cc(C)cc(C(=O)Nc2ccc(NC(=O)Cc3ccccc3)cc2)c1 | i | i | i | i | 0.04 | 6.2*
Cc1cccc(N2CCN(C(=O)Cn3sc4nc(C)cc(C)c4c3=O)CC2C)c1 (configuration not stated) | i | i | i | 14* | -2.1 | -8
N#CC1=C(N)NC(SCc2ccc(F)cc2)=C(C#N)C12CCCCC2 | i | i | i | i | -4.4* | -26
Cc1noc(C)c1S(=O)(=O)N1CCN(S(=O)(=O)c2ccccc2C#N)CC1 | i | i | i | i | -0.11 | -7
O=C(CSc1nncc2ccccc12)N1CCOCC1 | i | i | i | i | 0.05 | -12
Cc1cc(Cl)c(S(=O)(=O)N/N=C/c2ccc3c(c2)OCO3)c(Cl)c1 | i | i | 10* | i | 0.88 | -11
Cc1sc2nc(SCC(=O)c3cc(C)n(CC4CCCO4)c3C)n(C(C)C)c(=O)c2c1C (configuration not stated) | -8.8* | i | i | i | 0.08 | -5
